Active and inactive are the calls of the source. No cut-off for these calls is given here. Starred links: 1 amine or outer side, 2 acyl side, 3 side chain; linkers in the order of their positions; H or OH if unused. Non-standard residues stand in square brackets, D forms with d. Residues, ends and D or L forms follow the SMILES beside them. Tyr(3-NO2) = N[C@@H](Cc1ccc(O)c([N+](=O)[O-])c1)C(=O)O; X1 = O=C([C@H](Cc1ccccc1)n1cc(CN[*:1])nn1)[*:2]; 4Abz = Nc1ccc(C(=O)O)cc1
Tests used:
Trypsin (Homo sapiens) [1] = target: T1, Trypsin (Homo sapiens) (UniProt P07477+P07478+P35030); assay: Inhibition of trypsin (unknown origin) incubated for 30 mins using Abz-Thr-Pro-Arg-Ser-Ala-Leu-Gln-EDDnp substrate; format: protein assay
Homo sapiens = species: Homo sapiens; assay: Inhibition of chymotrypsin (unknown origin) incubated for 30 mins using Abz-Thr-Pro-Phe-Ser-Gly-Gln-EDDnp substrate
[2] = target: T2, Neutrophil elastase (Homo sapiens) (UniProt P08246); assay: Inhibition of human neutrophil elastase incubated for 30 mins using Abz-Ala-Pro-Glu-Glu-Ile-Met-Arg-Arg-Gln-(3-NO2-Tyr) substrate
T2 sequence (whole entry): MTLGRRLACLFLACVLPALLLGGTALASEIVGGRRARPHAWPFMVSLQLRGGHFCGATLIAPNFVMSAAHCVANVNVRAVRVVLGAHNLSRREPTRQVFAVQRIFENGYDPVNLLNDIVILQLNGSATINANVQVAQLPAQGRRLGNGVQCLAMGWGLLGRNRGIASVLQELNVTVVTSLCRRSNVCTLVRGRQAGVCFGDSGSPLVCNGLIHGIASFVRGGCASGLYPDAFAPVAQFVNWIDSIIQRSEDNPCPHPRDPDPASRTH

[3] = target: 72 kDa type IV collagenase (Homo sapiens) (UniProt P08253); assay: Inhibition of human recombinant MMP-2 expressed in CHO cells incubated for 30 mins by Mca-Arg-Pro-Pro-Gly-Phe-Ser-Ala-Phe-Lys(Dnp) substrate; format: cell-based
[4] = target: Cathepsin D (Homo sapiens) (UniProt P07339); assay: Inhibition of human cathepsin D incubated for 30 mins using Mca-Gly-Lys-Pro-Ile-Leu-Phe-Phe-Arg-Leu-Lys(Dnp)-D-Arg-NH2 substrate
[5] = target: T3, Pro-cathepsin H (Homo sapiens) (UniProt P09668); assay: Inhibition of human cathepsin H using fluorogenic AMC-derived peptide substrate assessed as reduction in residual activity preincubated for 30 mins followed by substrate addition
T3 sequence (whole entry): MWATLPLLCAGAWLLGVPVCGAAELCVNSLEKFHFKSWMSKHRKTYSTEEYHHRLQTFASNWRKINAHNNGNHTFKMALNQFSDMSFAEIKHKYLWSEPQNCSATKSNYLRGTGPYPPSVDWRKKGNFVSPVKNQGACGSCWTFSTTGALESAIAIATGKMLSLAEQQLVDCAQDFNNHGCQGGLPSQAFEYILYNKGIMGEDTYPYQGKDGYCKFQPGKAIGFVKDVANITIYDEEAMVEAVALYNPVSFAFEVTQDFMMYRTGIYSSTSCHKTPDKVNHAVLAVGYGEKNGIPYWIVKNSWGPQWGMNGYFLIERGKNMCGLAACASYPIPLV

[6] = target: Cathepsin B (Homo sapiens) (UniProt P07858); assay: Inhibition of human cathepsin B
Trypsin (Homo sapiens) [7] = target: T1, Trypsin (Homo sapiens); assay: Substrate activity of trypsin (unknown origin) assessed as compound hydrolysis; format: protein assay
Outline: (§1)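 Compound was incubated with each protease and the incubation mixtures were analysed by RP-HPLC for proteolytic degradation of the compound.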

[8] = target: Cathepsin B (Homo sapiens) (UniProt P07858); assay: Substrate activity of human cathepsin B assessed as compound hydrolysis; outline: as §1
Cathepsin S [9] = target: T4, Cathepsin S (Homo sapiens, UniProt P25774); assay: Reversible inhibition of human cathepsin S at 20 uM preincubated for 30 mins followed by Biot-(PEG)2-Ahx-LeuValGly-DMK addition measured after 1 hr by chemiluminescence assay
Target sequence in this assay (P25774 115-331 limits assumed): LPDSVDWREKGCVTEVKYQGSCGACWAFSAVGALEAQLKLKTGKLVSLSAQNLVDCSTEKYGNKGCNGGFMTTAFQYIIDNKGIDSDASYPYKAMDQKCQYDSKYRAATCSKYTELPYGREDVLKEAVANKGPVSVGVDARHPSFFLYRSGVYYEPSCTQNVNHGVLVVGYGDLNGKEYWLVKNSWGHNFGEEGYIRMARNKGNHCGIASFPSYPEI

Cathepsin S [10] = target: T4, Cathepsin S; assay: Reversible inhibition of human cathepsin S at 20 uM in presence of excess Z-LR-AMC
Target sequence in this assay (P25774 115-331 limits assumed): as above

[11] = target: T5, Cathepsin K (Homo sapiens) (UniProt P43235); assay: Inhibition of human cathepsin K […] activity at 3 uM pre-incubated for 30 mins before bradykinin substrate addition by reverse-phase chromatography
T5 sequence (whole entry): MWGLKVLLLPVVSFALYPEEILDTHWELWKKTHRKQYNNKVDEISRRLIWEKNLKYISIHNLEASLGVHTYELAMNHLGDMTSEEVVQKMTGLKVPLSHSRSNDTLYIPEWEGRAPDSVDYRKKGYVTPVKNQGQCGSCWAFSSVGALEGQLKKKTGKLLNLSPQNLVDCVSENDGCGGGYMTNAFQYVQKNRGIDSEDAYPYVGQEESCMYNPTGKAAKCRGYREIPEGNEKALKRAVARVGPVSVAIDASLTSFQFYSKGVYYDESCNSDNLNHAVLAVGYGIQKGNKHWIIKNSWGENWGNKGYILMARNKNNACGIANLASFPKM

[12] = target: T5, Cathepsin K (Homo sapiens); assay: Inhibition of human cathepsin K […] activity at 100 nM pre-incubated for 30 mins before bradykinin substrate addition by reverse-phase chromatography
[13] = target: T5, Cathepsin K (Homo sapiens); assay: Inhibition of human cathepsin K […] activity at 3 uM pre-incubated for 30 mins before Abz-Arg-Pro-Pro-Gly-Phe-Ser-Pro-Phe-Arg-(3-NO2-Tyr) substrate addition by reverse-phase chromatography
[14] = target: T5, Cathepsin K (Homo sapiens); assay: Inhibition of human cathepsin K […] activity at 100 nM pre-incubated for 30 mins before Abz-Arg-Pro-Pro-Gly-Phe-Ser-Pro-Phe-Arg-(3-NO2-Tyr) substrate addition by reverse-phase chromatography
[15] = target: T5, Cathepsin K (Homo sapiens); assay: Inhibition of human cathepsin K […] activity assessed as normalized bradykinin equivalents ratio at 5 uM pre-incubated for 15 mins before bradykinin substrate addition by competitive enzyme immunoassay (reference value: <0.5%); design: scale not given: the % may be the effect or the level left
[16] = target: T5, Cathepsin K (Homo sapiens); assay: Inhibition of human cathepsin K […] activity assessed as normalized bradykinin equivalents ratio at 5 uM pre-incubated for 15 mins before kallidin substrate addition by competitive enzyme immunoassay (reference value: <0.5%); design: scale not given: the % may be the effect or the level left
Cathepsin S [17] = target: T4, Cathepsin S; assay: (§2) Reversible competitive inhibition of human cathepsin S using fluorogenic AMC-derived peptide substrate assessed as reduction in residual activity at pH 5.5 preincubated for 30 mins followed by substrate addition
Outline: (§3)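 Ki values for cathepsin S determined at pH 5.5 and again at pH 7.4, a pH at which this enzyme stays stable and active, to compare the two conditions.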
Target sequence in this assay (P25774 whole entry): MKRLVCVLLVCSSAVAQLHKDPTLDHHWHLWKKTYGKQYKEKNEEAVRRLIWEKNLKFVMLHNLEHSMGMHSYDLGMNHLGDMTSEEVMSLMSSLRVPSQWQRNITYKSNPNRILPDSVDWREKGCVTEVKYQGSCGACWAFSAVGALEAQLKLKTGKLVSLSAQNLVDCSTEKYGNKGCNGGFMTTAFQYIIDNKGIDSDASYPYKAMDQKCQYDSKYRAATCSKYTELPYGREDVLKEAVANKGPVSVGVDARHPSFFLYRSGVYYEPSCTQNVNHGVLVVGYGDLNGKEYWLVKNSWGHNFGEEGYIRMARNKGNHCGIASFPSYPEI

Cathepsin S [18] = target: T4, Cathepsin S; assay: Reversible competitive inhibition of human cathepsin S using fluorogenic AMC-derived peptide substrate assessed as reduction in residual activity at pH 7.4 preincubated for 30 mins followed by substrate addition; outline: as §3
Target sequence in this assay (P25774 whole entry): as above

Cathepsin K = target: T6, Cathepsin K (Homo sapiens, UniProt P43235); assay: Reversible competitive inhibition of human cathepsin K using fluorogenic AMC-derived peptide substrate assessed as reduction in residual activity preincubated for 30 mins followed by substrate addition
T6 sequence (P43235 whole entry): T5 sequence (whole entry)
Outline: (§4)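 Inhibition constants (Ki) determined at pH 5.5, with reversibility and competitive mode also assessed.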

Procathepsin L [19] = target: T7, Procathepsin L (Homo sapiens, UniProt P07711); assay: Reversible competitive inhibition of human cathepsin L using fluorogenic AMC-derived peptide substrate assessed as reduction in residual activity preincubated for 30 mins followed by substrate addition; outline: as §4
Target sequence in this assay (P07711 whole entry): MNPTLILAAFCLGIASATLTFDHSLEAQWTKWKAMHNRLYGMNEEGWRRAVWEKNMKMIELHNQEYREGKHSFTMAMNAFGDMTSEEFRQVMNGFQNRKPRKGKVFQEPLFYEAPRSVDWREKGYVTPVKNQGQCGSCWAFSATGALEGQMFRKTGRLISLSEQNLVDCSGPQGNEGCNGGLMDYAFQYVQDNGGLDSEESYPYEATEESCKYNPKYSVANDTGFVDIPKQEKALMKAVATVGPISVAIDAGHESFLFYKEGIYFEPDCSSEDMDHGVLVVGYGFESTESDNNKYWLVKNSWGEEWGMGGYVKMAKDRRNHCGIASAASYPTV

Pro-cathepsin H = target: T8, Pro-cathepsin H (Homo sapiens, UniProt P09668); assay: Reversible competitive inhibition of human cathepsin H using fluorogenic AMC-derived peptide substrate assessed as reduction in residual activity preincubated for 30 mins followed by substrate addition
T8 sequence (P09668 whole entry): T3 sequence (whole entry)

[20] = target: T5, Cathepsin K (Homo sapiens); assay: Inhibition of human cathepsin K […] activity assessed as normalized bradykinin equivalents ratio at 1 uM pre-incubated for 15 mins before bradykinin substrate addition by competitive enzyme immunoassay (reference value: <0.5%); design: scale not given: the % may be the effect or the level left
[21] = target: T5, Cathepsin K (Homo sapiens); assay: Inhibition of human cathepsin K […] activity assessed as normalized bradykinin equivalents ratio at 1 uM pre-incubated for 15 mins before kallidin substrate addition by competitive enzyme immunoassay (reference value: <0.5%); design: scale not given: the % may be the effect or the level left
[22] = target: T5, Cathepsin K (Homo sapiens); assay: Inhibition of human cathepsin K using fluorogenic AMC-derived peptide substrate assessed as reduction in residual activity preincubated for 30 mins followed by substrate addition
Procathepsin L [23] = target: T7, Procathepsin L; assay: Inhibition of human cathepsin L using fluorogenic AMC-derived peptide substrate assessed as reduction in residual activity preincubated for 30 mins followed by substrate addition
Target sequence in this assay (P07711 114-333 limits assumed): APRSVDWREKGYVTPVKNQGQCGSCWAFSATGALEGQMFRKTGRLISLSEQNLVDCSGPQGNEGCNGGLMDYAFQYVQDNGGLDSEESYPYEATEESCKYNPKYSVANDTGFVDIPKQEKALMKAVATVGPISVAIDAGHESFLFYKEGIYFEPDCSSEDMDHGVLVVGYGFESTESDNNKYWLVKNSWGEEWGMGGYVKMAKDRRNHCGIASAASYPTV

Cathepsin S [24] = target: T4, Cathepsin S; assay: Reversible inhibition of human cathepsin S at 600 uM preincubated for 30 mins followed by Biot-(PEG)2-Ahx-LeuValGly-DMK addition measured after 1 hr by chemiluminescence assay
Target sequence in this assay (P25774 115-331 limits assumed): as the sequence (P25774 115-331 limits assumed) above

Cathepsin S [25] = target: T4, Cathepsin S; assay: as §2; outline: as §3; remark: listed apart in the source
Target sequence in this assay (P25774 115-331 limits assumed): as above

[26] = target: Cathepsin S (Mus musculus) (UniProt O70370); assay: Inhibition of cathepsin S in C57/Bl6 mouse spleen lysate using Z-Val-Leu-Arg-AMC as substrate at 10 uM preincubated for 30 mins followed by substrate addition; format: subcellular
Cathepsin S [27] = target: T4, Cathepsin S; assay: Reversible inhibition of human cathepsin S at 600 uM in presence of excess Z-LR-AMC
Target sequence in this assay (P25774 115-331 limits assumed): as above

[28] = target: Cathepsin B (Mus musculus) (UniProt P10605); assay: Inhibition of cathepsin B in C57/Bl6 mouse spleen lysate using Z-Arg-Arg-AMC as substrate at 10 uM preincubated for 30 mins followed by substrate addition; format: subcellular
Cathepsin S [29] = target: T4, Cathepsin S; assay: Inhibition of human cathepsin S using fluorogenic AMC-derived peptide substrate assessed as reduction in residual activity preincubated for 30 mins followed by substrate addition
Target sequence in this assay (P25774 115-331 limits assumed): as above

Chain of Cathepsin D (Homo sapiens) (P07339 65-162 limits assumed): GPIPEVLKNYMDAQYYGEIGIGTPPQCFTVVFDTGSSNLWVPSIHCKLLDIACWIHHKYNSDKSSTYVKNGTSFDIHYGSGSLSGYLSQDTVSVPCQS
Chain of Cathepsin D (Homo sapiens) (P07339 169-412 limits assumed): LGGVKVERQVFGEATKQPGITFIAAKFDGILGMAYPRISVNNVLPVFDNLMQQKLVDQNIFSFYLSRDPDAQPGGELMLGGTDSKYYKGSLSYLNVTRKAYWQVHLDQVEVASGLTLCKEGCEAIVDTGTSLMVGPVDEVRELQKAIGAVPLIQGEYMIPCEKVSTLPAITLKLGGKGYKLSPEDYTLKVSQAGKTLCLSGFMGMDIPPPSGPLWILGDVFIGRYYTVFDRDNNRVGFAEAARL
Chain of 72 kDa type IV collagenase (Homo sapiens) (P08253 110-660 limits assumed): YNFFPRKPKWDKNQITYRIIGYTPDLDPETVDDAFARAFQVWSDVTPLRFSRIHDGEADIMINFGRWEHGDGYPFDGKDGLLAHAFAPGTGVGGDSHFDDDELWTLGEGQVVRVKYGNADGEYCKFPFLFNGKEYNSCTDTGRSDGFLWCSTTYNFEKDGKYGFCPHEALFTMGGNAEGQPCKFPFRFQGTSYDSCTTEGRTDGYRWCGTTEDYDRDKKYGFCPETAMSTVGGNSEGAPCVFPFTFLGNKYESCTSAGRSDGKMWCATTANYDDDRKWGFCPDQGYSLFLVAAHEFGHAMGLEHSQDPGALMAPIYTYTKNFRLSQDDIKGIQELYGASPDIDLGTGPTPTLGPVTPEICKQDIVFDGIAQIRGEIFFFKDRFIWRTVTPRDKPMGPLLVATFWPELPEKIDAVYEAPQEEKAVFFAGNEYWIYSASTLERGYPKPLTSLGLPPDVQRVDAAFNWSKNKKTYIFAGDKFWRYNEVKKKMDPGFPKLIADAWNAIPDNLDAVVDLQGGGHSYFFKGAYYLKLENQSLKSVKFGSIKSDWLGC
Chain of Cathepsin B (Mus musculus) (P10605 80-333 limits assumed): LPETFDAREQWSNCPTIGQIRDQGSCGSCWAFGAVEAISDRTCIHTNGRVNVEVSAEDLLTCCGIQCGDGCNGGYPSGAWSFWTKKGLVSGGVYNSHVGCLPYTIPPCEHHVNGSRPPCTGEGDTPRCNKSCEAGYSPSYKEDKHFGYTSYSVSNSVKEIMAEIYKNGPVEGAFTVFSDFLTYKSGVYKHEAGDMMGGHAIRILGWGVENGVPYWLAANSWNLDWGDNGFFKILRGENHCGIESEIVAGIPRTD

For `N=C(N)NCCC[C@H](NC(=O)[C@H](Cc1ccccc1)NC(=O)[C@@H]1CCCN1C(=O)[C@H](CO)NC(=O)[C@H](Cc1ccccc1)n1cc(CNC(=O)[C@@H]2CCCN2C(=O)[C@@H]2CCCN2C(=O)[C@H](CCCNC(=N)N)NC(=O)c2ccc(N)cc2)nn1)C(=O)N[C@@H](Cc1ccc(O)c([N+](=O)[O-])c1)C(N)=O` (H-[4Abz]RPP[X1]SPFR[Tyr(3-NO2)]-NH2), the inhibition (Trypsin (Homo sapiens) [1]) was “inactive”, the inhibition (Homo sapiens) was “inactive” and the inhibition [2] was “inactive”. For the same compound, the inhibition [3] was “inactive”, the inhibition [4] was “inactive” and the inhibition [5] was “inactive”. The inhibition [6] was “inactive”, the Activity (Trypsin (Homo sapiens) [7]) was “Active” and the Activity [8] was “Active”. The inhibition (Cathepsin S [9]) was “Active”, the inhibition (Cathepsin S [10]) was “inactive” and the inhibition [11] was “Active”. The inhibition [12] was “Active”, the inhibition [13] was “Active” and the inhibition [14] was “Active”. For the same compound, the Activity [15] was 100%, the Activity [16] was 100% and the Ki (Cathepsin S [17]) was “Not Active”. For the same compound, the Ki (Cathepsin S [18]) was “Not Active”, the Ki (Cathepsin K) was 800 nM and the Ki (Procathepsin L [19]) was 22000 nM. The Ki (Pro-cathepsin H) was “Not Active”.

`CCCNC(=O)[C@H]1O[C@@H]1C(=O)N[C@H](C(=O)N1CCC[C@H]1C(=O)O)[C@@H](C)CC` was tested, and the Activity [20] was < 0.5% and the Activity [21] was < 0.5%.

`CSCC[C@H](NC(=O)[C@@H]1CCCN1C(=O)[C@H](Cc1c[nH]cn1)NC(=O)[C@H](Cc1c[nH]c2ccccc12)NC(=O)[C@H](CCCNC(=N)N)NC(=O)CNC(C)=O)C(=O)NNC(=O)N[C@@H](C)C(=O)N1CCC[C@H]1C(=O)N[C@@H](Cc1c[nH]c2ccccc12)C(=O)N[C@@H](CCC(=O)O)C(=O)N[C@H](C)C(=O)N[C@H](CCCNC(=N)N)C(N)=O` was tested, and the inhibition (Trypsin (Homo sapiens) [1]) was “inactive”, the inhibition (Homo sapiens) was “inactive” and the inhibition [2] was “inactive”. The inhibition [3] was “inactive”, the inhibition [4] was “inactive” and the inhibition [5] was “Active”. The inhibition [6] was “Active”, the inhibition [22] was “Active” and the inhibition (Procathepsin L [23]) was “Active”. For the same compound, the inhibition (Cathepsin S [24]) was “Active”, the inhibition (Cathepsin S [25]) was “Active” and the inhibition [26] was “Active”. The inhibition (Cathepsin S [27]) was “inactive”, the inhibition [28] was “inactive” and the Ki (Cathepsin S [17]; read-out: Ki) was 26 nM. The Ki (Cathepsin S [18]; read-out: Ki) was 17 nM, the Ki (Cathepsin K) was 3 nM and the Ki (Procathepsin L [19]) was 5 nM. The Ki (Pro-cathepsin H; read-out: Ki) was 7000 nM and the inhibition (Cathepsin S [29]) was “Active”.

— ChEMBL document CHEMBL4251609, “Substrate-derived triazolo- and azapeptides as inhibitors of cathepsins K and S” (Eur J Med Chem, 2018)
